Reference: ChEMBL document CHEMBL5653613 (Mol Cancer Ther, 2013)
The source made the active and inactive calls. The rule behind the calls is not given here.

Tests used:
[1] = test system: ZR-75-1; test: Induction of polyploidy in human ZR-75-1 cells assessed as cells with 4N chromosome contents at 5 uM incubated for 48 hrs by PI staining based flow cytometry (reference value: 35); assay type: functional
[2] = test system: T-47D (Homo sapiens); test: Disruption of microtubule dynamics in human T-47D cells at 5 umol/L incubated upto 72 hrs by immunofluorescence staining based analysis; conditions: dose 5.0 µmol/L
[3] = test system: T47D; test: Cytotoxicity against human T47D cells at 1 to 2.5 umol/L incubated for 72 hrs by MTS assay; assay type: functional, cell-based; conditions: dose 1-2.5 µmol/L
[4] = test system: T47D; test: Induction of apoptosis in human T47D cells assessed as rate of apoptotic cell death at 5 umol/L by annexin V/PI staining based flow cytometry relative to control; assay type: functional; conditions: dose 5 µmol/L; at 5 µM
[5] = test system: ZR-75-1; test: Induction of polyploidy in human ZR-75-1 cells at 1 umol/L incubated for 72 hrs by microscopic analysis relative to control; assay type: functional; conditions: dose 1 µmol/L, at 1 µM
Outline: (§1)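 Cells stained with Hema-3 and photographed under a light microscope with CCD camera. Polyploid cells scored as percent of the population.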

[6] = test system: T47D; test: Induction of cell cycle arrest at metaphase in human T47D cells assessed as disorganization of multipolar mitotic spindles at 5 umol/L preincubated for 24 hrs followed by extensive compound washout and subsequent culturing in compound-free media measured upto 120 mins by immunofluorescence staining based analysis; assay type: functional; conditions: dose 5.0 µmol/L
Outline: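 T-47D cells were treated at 37°C with 5 µmol/L for 24 h, washed extensively, then cultured in DMEM with 10% FBS for 30, 60 and 120 min. α- and γ-tubulin were detected by immunofluorescence with DAPI, imaged at 400×. The control was a 24 h preincubation with 5 µmol/L RO-3306. One of 2 experiments.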

[7] = test system: ZR-75-1; test: Induction of polyploidy in human ZR-75-1 cells assessed as cells with 2N chromosome contents at 5 uM incubated for 72 hrs by PI staining based flow cytometry (reference value: 48); assay type: functional
[8] = test system: ZR-75-1; test: Induction of apoptosis in human ZR-75-1 cells assessed as early cells at 5 umol/L incubated for 3 days by Annexin V/PI staining based flow cytometry (reference value: 0.5 %); assay type: functional; conditions: dose 5 µmol/L; time 3 day; at 5 µM
[9] = test system: T47D; test: Disruption of microtubule dynamics in human T47D cells assessed as condensed irregular-shaped chromosomes at 5 umol/L incubated for 24 hrs by immunofluorescence staining based analysis; assay type: functional, cell-based; conditions: dose 5.0 µmol/L
Outline: (§2)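 T-47D cells (1 × 10^6/dish) in RPMI-1640 with 5% FBS were treated with or without 5 µmol/L for 24, 48 and 72 h. Cells were fixed in cold acetone and stained with mouse anti-α-tubulin or anti-γ-tubulin, then an FITC anti-mouse IgG secondary, plus DAPI. Fluorescence microscopy, 200× magnification.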

[10] = test system: MCF7; test: Induction of apoptosis in human MCF7 cells assessed as late cells at 5 umol/L incubated for 3 days by Annexin V/PI staining based flow cytometry (reference value: 1.4 %); assay type: functional; conditions: dose 5 µmol/L; time 3 day; at 5 µM
[11] = test system: T47D; test: Inhibition of clonogenic growth in human T47D cells incubated for 10 days by Hema-3 staining based microscopy; assay type: functional, cell-based; conditions: dose 1-5 µmol/L, time 10.0 day
Outline: (§3)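 Colonies were stained with Hema-3, photographed under a microscope with a CCD camera, counted in duplicate, and expressed as % of control. Results are shown from 1 of 2 experiments.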

[12] = test system: T47D; test: Induction of polyploidy in human T47D cells assessed as cells with 8N chromosome contents at 5 uM incubated for 48 hrs by PI staining based flow cytometry (reference value: 0); assay type: functional
[13] = test system: ZR-75-1; test: Cytotoxicity against human ZR-75-1 cells at 1 to 2.5 umol/L incubated for 72 hrs by MTS assay; assay type: functional, cell-based; conditions: dose 1-2.5 µmol/L
[14] = test system: ZR-75-1; test: Induction of polyploidy in human ZR-75-1 cells assessed as cells with 4N chromosome contents at 5 uM incubated for 72 hrs by PI staining based flow cytometry (reference value: 35); assay type: functional
[15] = test system: MCF7; test: Induction of apoptosis in human MCF7 cells assessed as necrotic cells at 5 umol/L incubated for 3 days by Annexin V/PI staining based flow cytometry (reference value: 0.4 %); assay type: functional; conditions: dose 5 µmol/L; time 3 day; at 5 µM
[16] = test system: MCF7; test: Induction of polyploidy in human MCF7 cells assessed as cells with 4N chromosome contents at 5 uM incubated for 72 hrs by PI staining based flow cytometry (reference value: 36); assay type: functional
[17] = test system: T47D; test: Downregulation of histone H3 expression in human T47D cells at 5 umol/L incubated upto 72 hrs by Western blot analysis; assay type: functional, cell-based; conditions: dose 5.0 µmol/L
Outline: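 Cells were treated with 5 µmol/L for 0, 24, 48 and 72 h. Lysates were immunoblotted for AURK-B, phospho-Ser10 histone H3 and total histone H3, with β-actin reprobe as the loading control. Detection by enhanced chemiluminescence.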

[18] = test system: ZR-75-1; test: Induction of apoptosis in human ZR-75-1 cells assessed as necrotic cells at 5 umol/L incubated for 3 days by Annexin V/PI staining based flow cytometry (reference value: 0.7 %); assay type: functional; conditions: dose 5 µmol/L; time 3 day; at 5 µM
[19] = test system: T47D; test: Induction of apoptosis in human T47D cells assessed as cell death at 5 uM; assay type: functional, cell-based; conditions: TDE = time-dependent effect
[20] = test system: ZR-75-1; test: Induction of polyploidy in human ZR-75-1 cells at 10 umol/L incubated for 72 hrs by microscopic analysis relative to control; assay type: functional; conditions: dose 10 µmol/L, at 10 µM; outline: as §1
[21] = Cmax in athymic mouse xenografted with human GTL-16 cells at 6.25 mg/kg, po qd for 14 days consecutively; assay type: ADME, organism-based; conditions: in vivo, time 14 day
[22] = test system: T47D; test: Induction of cell death of human T47D cells with RON-/- at 5 umol/L incubated for 72 hrs followed by media replacement without compound measured upto 10 days by microscopic analysis; assay type: functional, cell-based; conditions: dose 5.0 µmol/L
[23] = test system: T47D; test: Inhibition of cell growth of human T47D cells at 5 uM; assay type: functional, cell-based; conditions: time <= 48.0 hrs, TDE = time-dependent effect
[24] = test system: ZR-75-1; test: Inhibition of clonogenic growth in human ZR-75-1 cells incubated for 10 days by Hema-3 staining based microscopy; assay type: functional, cell-based; conditions: dose 1-5 µmol/L, time 10.0 day; outline: as §3
[25] = test system: MCF7; test: Induction of polyploidy in human MCF7 cells assessed as cells with 8N chromosome contents at 5 uM incubated for 72 hrs by PI staining based flow cytometry (reference value: 0); assay type: functional
[26] = test system: T47D; test: Disruption of microtubule dynamics in human T47D cells assessed as lack of metaphase equatorial alignment at 5 umol/L incubated for 24 hrs by immunofluorescence staining based analysis; assay type: functional, cell-based; conditions: dose 5.0 µmol/L; outline: as §2
[27] = test system: MCF7; test: Induction of polyploidy in human MCF7 cells assessed as cells with 16N chromosome contents at 5 uM incubated for 72 hrs by PI staining based flow cytometry (reference value: 0); assay type: functional
[28] = test system: T47D; test: Induction of polyploidy in human T47D cells assessed as cells with 16N chromosome contents at 5 uM incubated for 72 hrs by PI staining based flow cytometry (reference value: 0); assay type: functional
[29] = test system: ZR-75-1; test: Induction of polyploidy in human ZR-75-1 cells assessed as cells with 8N chromosome contents at 5 uM incubated for 48 hrs by PI staining based flow cytometry (reference value: 0); assay type: functional
[30] = test system: ZR-75-1; test: Induction of polyploidy in human ZR-75-1 cells assessed as cells with 2N chromosome contents at 5 uM incubated for 24 hrs by PI staining based flow cytometry (reference value: 48); assay type: functional
[31] = test system: ZR-75-1; test: Induction of polyploidy in human ZR-75-1 cells assessed as cells with 8N chromosome contents at 5 uM incubated for 72 hrs by PI staining based flow cytometry (reference value: 0); assay type: functional
[32] = test system: MCF7; test: Induction of polyploidy in human MCF7 cells at 5 umol/L by microscopic analysis; assay type: functional, cell-based; conditions: dose 5.0 µmol/L, time 72.0 hrs, TDE = time-dependent effect

For CCOc1ccn(-c2ccc(F)cc2)c(=O)c1C(=O)Nc1ccc(Oc2ccnc(N)c2Cl)c(F)c1 [BMS-777607], the Activity [1] was 12, the Activity [2] was “Active” and the Activity [3] was “inactive”. For the same compound, the Activity [4] was 10.3%, the Activity [5] was 11% and the Activity [6] was “Active”. For the same compound, the Activity [7] was 5, the Activity [8] was 2.3% and the Activity [9] was “Active”. For the same compound, the Activity [10] was 2%, the inhibition [11] was “Dose-Dependent Effect” and the Activity [12] was 23. For the same compound, the Activity [13] was “inactive”, the Activity [14] was 12 and the Activity [15] was 0.5%. For the same compound, the Activity [16] was 41, the Activity [17] was “inactive” and the Activity [18] was 1.8%. The Activity [19] was “Tde”, the Activity [20] was 88% and the Cmax [21] was 4.5 µM. The Activity [22] was “inactive”, the inhibition [23] was “Tde” and the inhibition [24] was “Dose-Dependent Effect”. For the same compound, the Activity [25] was 29, the Activity [26] was “Active” and the Activity [27] was 0. For the same compound, the Activity [28] was 18.5, the Activity [29] was 20 and the Activity [30] was 15.5. The Activity [31] was 20 and the Activity [32] was “Tde”.
